HDAC3 inhib: HDAC3 deacetylase inhibitors, primary screen, biochemical, fluorescence, cell-free homogeneous; 0.15% of 320,000 active; recombinant HDAC3, fluorogenic peptide/trypsin coupled; Histone deacetylase 3 (Homo sapiens), O15379; inhibition, % at 8.3 µM; in the data active means inhibition above about 26%, passing the limit was not always enough; inconclusive means no clear call, values can overlap the other calls
FAS TE block: FAS thioesterase domain inhibitors, primary screen, biochemical, fluorescence intensity, uHTS | recombinant FAS-TE, OMFH fluorogenic substrate, fluorescence endpoint | Fatty acid synthase (Homo sapiens), P49327 | 0.67% of 360,000 active | inhibition, % at 15 µM;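 active means compounds whose normalised, plate-corrected inhibition of enzyme fluorescence in the single-dose primary screen is 50% or more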;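 further: 0% = DMSO with enzyme and 100% = substrate without enzyme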
M18AAP inhibitor: PfM18AAP inhibitors, malaria aminopeptidase, primary screen, biochemical, QFRET, recombinant enzyme. M18 aspartyl aminopeptidase (Plasmodium falciparum 3D7). H-Glu-NHMec fluorogenic cleavage. inhibition, % at 7.35 µM. 1.2% of 290,000 active;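 active means inhibition above the campaign mean inhibition over all tested compounds plus 3 SD, cut at about 28% in these data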;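 further: 0% = plate median of test compound wells and 100% = 2 mM ZnCl2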
UCH37 inh: inhibitors of human UCH37 deubiquitinase, primary screen, biochemical, Ub-AMC cleavage, fluorescence; purified proteasome/UCH37; inhibition, % (no concentration beside the values); 0.33% of 330,000 active; AID 588478, 2011;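 active means mean inhibition over replicate wells above about 20%, limit read from the data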;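 further: 0% = compound-free wells with enzyme and 100% = wells lacking proteasome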
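Reagent: Ub-AMC substrate; assay system: Proteasome-associated human UCH37 deubiquitinase; controls: no-proteasome and no-compound wells; read-out: % inhibition of Ub-AMC cleavage fluorescence; timing: 30 min preincubation with enzyme, 25 min cleavage at room temperature; signal: AMC fluorescence from Ub-AMC cleavage, excitation 355 nm, emission 460 nm; buffer or medium: Tris-HCl pH 7.4 plus ovalbumin, ATP-MgCl2, DTT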
Rtt109 Vps75: inhibitors of C. albicans Rtt109/Vps75 HAT, primary screen, biochemical, ThioGlo CoA-SH fluorescence, plate reader; Histone acetyltransferase RTT109 (Candida albicans (strain SC5314 / ATCC MYA-2876)), …; inhibition, % at 34.9 µM; 0.16% of 330,000 active; AID 540336, 2011; purified Rtt109/Vps75, 4 h;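 active means inhibition of at least 50% in every replicate; inconclusive means best replicate reaches 50% inhibition but some replicates fall short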
Target sequence (Q5AAJ8 whole entry, looked up): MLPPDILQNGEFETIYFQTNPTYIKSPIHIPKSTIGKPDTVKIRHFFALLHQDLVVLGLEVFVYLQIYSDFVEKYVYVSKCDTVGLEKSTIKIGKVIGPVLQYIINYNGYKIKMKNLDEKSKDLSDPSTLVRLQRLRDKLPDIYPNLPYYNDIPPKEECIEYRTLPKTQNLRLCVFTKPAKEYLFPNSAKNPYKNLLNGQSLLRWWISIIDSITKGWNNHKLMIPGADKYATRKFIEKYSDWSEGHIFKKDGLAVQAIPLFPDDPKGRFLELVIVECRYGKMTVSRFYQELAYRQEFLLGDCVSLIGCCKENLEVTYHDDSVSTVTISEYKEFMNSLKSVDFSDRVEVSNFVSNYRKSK
ALR H2O2 inh: inhibitors of human ALR sulfhydryl oxidase, primary screen, biochemical, H2O2 detection, HRP-luminol luminescence, single point | purified ALR, DTT oxidation | inhibition, % (concentration not given with the values) | 3.8% of 290,000 active | AID 485317, 2010;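 active means mean replicate inhibition above about 79%, with every replicate also reaching it, limit read from the data; inconclusive means only one of the two criteria met; inactive means mean below limit and not every replicate reaching it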
Target sequence (P55789 whole entry, looked up): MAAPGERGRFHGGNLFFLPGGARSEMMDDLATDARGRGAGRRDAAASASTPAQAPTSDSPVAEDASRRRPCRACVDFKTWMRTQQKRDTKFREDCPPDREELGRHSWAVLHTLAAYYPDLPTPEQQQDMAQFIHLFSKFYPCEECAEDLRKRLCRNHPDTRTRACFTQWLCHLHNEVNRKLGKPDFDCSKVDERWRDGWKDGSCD
FAS-TE conf: FAS thioesterase domain inhibitors, confirmation, biochemical, fluorescence intensity, single concentration. recombinant FAS-TE, OMFH fluorogenic substrate. 45% of 2,300 active. inhibition, % at 15 µM. shares compounds with FAS TE block;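 active means compounds inhibiting the enzyme by at least 50% at 15 µM in any one of the replicates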;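 further: 0% = enzyme with DMSO only and 100% = wells lacking enzyme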
An asterisk follows results filed as active. Hits are enriched below; roughly 4.6% of the tested compounds scored in any of these assays.

Screening COc1ccc2ccccc2c1/C=N/NC(=S)Nc1cc(S(=O)(=O)N2CCOCC2)ccc1N1CCOCC1 returned HDAC3 inhib -2.8, FAS TE block 91.6*, M18AAP inhibitor -0.8, Rtt109 Vps75 -3.5, ALR H2O2 inh -14.4 and FAS-TE conf 27.0.
`CCOC(=O)c1c(NC(=O)CSc2nnc(-c3ccccc3C)n2C)sc(C(C)=O)c1C` gave HDAC3 inhib 4.2, FAS TE block 58.8*, M18AAP inhibitor 2.1, UCH37 inh 5.1, Rtt109 Vps75 -1.1, ALR H2O2 inh -5.4 and FAS-TE conf 67.6*.
Screening COc1cc(/C=C2\SC(=O)N(Cc3ccc(F)cc3)C2=O)cc([N+](=O)[O-])c1O returned FAS TE block 68.2*, M18AAP inhibitor -7.1, UCH37 inh 19.7, Rtt109 Vps75 -4.4 and FAS-TE conf 36.6.
`Cc1ccccc1-n1c(SCC(=O)c2c(N)n(C)c(=O)n(C)c2=O)nc2sc3c(c2c1=O)CCCC3` gave HDAC3 inhib 7.6, FAS TE block 89.7*, M18AAP inhibitor 6.3, UCH37 inh 2.3, Rtt109 Vps75 2.6, ALR H2O2 inh -20.7 and FAS-TE conf 31.9.
Screening O=C(O)Cc1sc(NN=Cc2ccncc2)nc1-c1ccccc1 returned UCH37 inh 9.5.
For COc1cc([N+](=O)[O-])cc(/C=N/NC(=O)c2cc(C)nc3ccccc23)c1O the results were HDAC3 inhib 11.7, FAS TE block 53.9*, M18AAP inhibitor -4.7, Rtt109 Vps75 1.1, ALR H2O2 inh 1.7 and FAS-TE conf 66.6*.
Cc1sc(-n2c(C)cc(C=Nn3cnnc3)c2C)c(C#N)c1C was read as UCH37 inh 6.0.
Screening Cn1c(SCc2c(Cl)cccc2Cl)nc(C(F)(F)F)cc1=O returned HDAC3 inhib -0.8, FAS TE block 52.0*, M18AAP inhibitor 2.1, UCH37 inh 0.3, Rtt109 Vps75 -18.8, ALR H2O2 inh -2.3 and FAS-TE conf 6.7.
For O=C(CSc1ccccc1F)NCCN1C(=O)CSC1=O the results were HDAC3 inhib 1.2, FAS TE block -7.7, UCH37 inh 4.1, Rtt109 Vps75 -8.4 and ALR H2O2 inh 1.1.
`Cc1ccc(NC(=O)c2nc[nH]c2C(=O)NCCN(CCNC(=O)c2[nH]cnc2C(=O)Nc2ccc(C)cc2)CCNC(=O)c2[nH]cnc2C(=O)Nc2ccc(C)cc2)cc1` gave HDAC3 inhib 1.5, FAS TE block 54.0*, UCH37 inh -60.0, Rtt109 Vps75 0.6, ALR H2O2 inh 0.8 and FAS-TE conf 18.1.
For O=C(OCC(=O)N1CCc2ccccc2C1)c1cccc([N+](=O)[O-])c1 the results were HDAC3 inhib -6.5, FAS TE block 55.5*, M18AAP inhibitor 0.8, Rtt109 Vps75 2.8, ALR H2O2 inh 1.0 and FAS-TE conf 67.5*.
Screening CCOC(=O)c1cc(C(C)=NOC(=O)c2ccc(Cl)cc2)on1 returned UCH37 inh 4.2.
`CC(NC(=O)C(C(=O)c1cccc([N+](=O)[O-])c1)n1cc(Cl)ccc1=O)c1ccccc1` (stereo unspecified) gave HDAC3 inhib 2.9, FAS TE block 58.8*, M18AAP inhibitor -0.4, UCH37 inh 4.1, Rtt109 Vps75 -8.9, ALR H2O2 inh -23.2 and FAS-TE conf 64.9*.
For CC1CC(C)CN(S(=O)(=O)c2ccc(C(C)(C)C)cc2)C1 (stereo unspecified) the results were HDAC3 inhib 9.1, FAS TE block 20.0, M18AAP inhibitor 15.9, UCH37 inh 0.0, Rtt109 Vps75 1.9 and ALR H2O2 inh -5.4.
Screening COC(=O)[C@@]1(Cc2ccc(F)cc2)[C@H]2c3cc(C(=O)N(C)C)n(CCc4ccc(OC)c(Br)c4)c3C[C@H]2CN1C(=O)c1ccccc1 returned HDAC3 inhib 10.4, FAS TE block 80.9*, M18AAP inhibitor 1.8, UCH37 inh 1.7, Rtt109 Vps75 -2.1 and FAS-TE conf 1.3.
`CC12CCC(CC1=N/N=C1/NC(=O)/C(=C\c3cccc(Br)c3)S1)C2(C)C` (stereo unspecified) gave UCH37 inh 7.8.
For CCOc1ccc(C=NNC(=O)CC(=O)NCc2ccccc2)cc1 the results were UCH37 inh 1.0.
Screening CCN(CC)c1ccc(NC(=O)CN2CCN(CC(=O)Nc3ccc(OC)cc3)CC2)cc1 returned HDAC3 inhib 2.0, FAS TE block -1.9, M18AAP inhibitor -11.2, UCH37 inh 0.7, Rtt109 Vps75 6.7 and ALR H2O2 inh inconclusive.
Screening COC(=O)c1ccc(C2c3c(oc4ccccc4c3=O)C(=O)N2CCCN2CCOCC2)cc1 (stereo unspecified) returned HDAC3 inhib 5.7, FAS TE block 12.3, M18AAP inhibitor 1.9, UCH37 inh 1.6, Rtt109 Vps75 -0.3 and ALR H2O2 inh 35.4.
For COc1ccc(C=Nn2c(C)cc(C)c(C(N)=O)c2=O)cc1 the results were UCH37 inh 3.5.
For Cc1c(-c2ccccc2)oc2c(C(=O)N3CCN(c4ccc([N+](=O)[O-])cc4)CC3)cccc2c1=O the results were HDAC3 inhib 4.3, FAS TE block 60.2*, M18AAP inhibitor 0.6, UCH37 inh 4.9, Rtt109 Vps75 3.2, ALR H2O2 inh -6.7 and FAS-TE conf 10.2.
Screening CCOC(=O)c1c(NC(=O)CSc2ncnc3ccccc23)sc(C(C)=O)c1C returned HDAC3 inhib 4.4, FAS TE block 50.1*, M18AAP inhibitor 0.5, UCH37 inh 3.6, ALR H2O2 inh 10.5 and FAS-TE conf 16.7.
Screening N#C/C(=C\c1cc([N+](=O)[O-])c(N2CCCCC2)cc1N1CCCCC1)c1nn(-c2ccccc2)c(N)c1C#N returned HDAC3 inhib 1.6, FAS TE block 56.6*, M18AAP inhibitor -8.7, UCH37 inh 5.9, Rtt109 Vps75 -1.6, ALR H2O2 inh -10.0 and FAS-TE conf 0.6.
`O=C(NCCN1C(=O)S/C(=C\c2ccccc2F)C1=O)C1CCN(S(=O)(=O)c2cccs2)CC1` gave HDAC3 inhib 4.4, FAS TE block 61.4*, M18AAP inhibitor -4.1, UCH37 inh 4.3, Rtt109 Vps75 0.4, ALR H2O2 inh -2.4 and FAS-TE conf 9.1.
Cc1nc(N2CCOCC2)nc(Oc2ccccc2)c1[N+](=O)[O-] was read as HDAC3 inhib -2.0, FAS TE block 51.6*, M18AAP inhibitor -0.8, UCH37 inh 3.5, Rtt109 Vps75 4.8, ALR H2O2 inh 36.4 and FAS-TE conf 42.8.
CC(=NNC(=O)COc1ccc(C(C)(C)C)cc1)c1ccc2c(c1)OCCO2 was read as UCH37 inh 0.4.
